Measured values from ChEMBL document CHEMBL4513216, “Probing the Open Global Health Chemical Diversity Library for Multistage-Active Starting Points for Next-Generation Antimalarials” (ACS Infect Dis, 2020).

Assay: Toxicity liver stage against HepG2, at 10uM
Format: cell-based
Design: test concentration 10 uM, cell line HepG2-A16-CD81EGFP
Details: human, HepG2-A16-CD81EGFP cells; read-out: INHIBITION
In short: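 Uninfected HepG2-A16-CD81EGFP cells, 3 × 10^3 per well, 1536-well, plated on prespotted compound at 10 μM final, parasite-free screening media added to match infected plates; puromycin 10 μM positive, DMSO 0.5% negative; run in parallel with 48 h PbLuc assay at 37 °C, 5% CO2; viability by CellTiter-Glo luminescence, normalized to controls.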

| SMILES | cytotoxicity at 10 µM [%] |
| --- | --- |
| CN1C(=O)CO[C@H](c2ccc(NC(=O)NC(C)(C)C)cc2)[C@H]1CO | -0.973 |
| Cc1cccc2c1nc1n2[C@@H](CNC(=O)c2cnccn2)COC1 | 6.54 |
| CN(C)[C@@H]1CO[C@H](CNC(=O)C2CCCC2)[C@H]1O | -0.321 |
| CC(C)C[C@@H]1N[C@H](C(=O)NC2CCOCC2)Cc2c[nH]c3cccc1c23 | 8.24 |
| CCCNc1ccc(C(=O)NCCc2cccc(OC)c2)cn1 | 0.267 |
| O=C1CCC(c2ccccc2)=NN1CN1CCCCCC1 | -86.3 |
| COc1ccc(CNC(=O)CCc2nnc3ccccn3c2=O)cc1 | -13.5 |
| O=C(NC1CC1)C1CN(C(=O)c2cnccn2)C1 | -10.2 |
| O=S(=O)(NCC1CCN(c2cnccn2)CC1)c1cccs1 | 6.28 |
| CN1CCCC(C(=O)N2CCC(Oc3ccccn3)CC2)C1 (configuration not stated) | -5.15 |
| CCc1nc(-c2noc3ccc(C(=O)NCCN(C)C)cc23)co1 | -150 |
| CN(C)C(=O)CO[C@@H]1CN(Cc2ccccc2)[C@@H]2CCCO[C@@H]21 | 3.09 |
| Cn1ncc2c1NC(=O)CC2c1c(Cl)cccc1Cl (configuration not stated) | 55.1 |
| Cn1nnnc1SCc1cc2c(cc1Cl)OCO2 | 1.14 |
| O=C(O)CCNC(=O)Cc1csc(-c2cccc(Cl)c2)n1 | 8.32 |
| Cn1ccnc1CN1CCC2(COCCN(Cc3ccsc3)C2)C1 (configuration not stated) | -9.81 |
| Cc1oncc1C(=O)N1CCC2(CCN(Cc3ccccn3)C2=O)C1 (configuration not stated) | -11.4 |
| Cc1ccc(Cl)cc1NCc1nc2n(n1)CCCCC2 | 5.89 |
| CCN(CC)c1nc(C)cc(C(=O)Nc2cccc(C(N)=O)c2)n1 | 14.9 |
| Cc1cn[nH]c1C1COCCN1Cc1ccsc1 (configuration not stated) | 2.56 |
| CN(C)c1cccc(C(=O)N2CCn3c(nnc3C3CC3)C2)c1 | 0.7 |
| O=C(c1ccncc1)N1CCC2(COc3ncccc3S(=O)(=O)N2)C1 (configuration not stated) | 9.62 |
| CC(C)c1cc(Br)ccc1NC(=O)NCC(O)CO (configuration not stated) | 9.45 |

| SMILES | cytotoxicity at 10 µM [%] |
| --- | --- |
| OCCN(Cc1ccno1)Cc1cc(Br)ccc1F | 6 |
| Cc1ccc(OCc2cccc(C(=O)N(C)CCC#N)c2)cn1 | -3.3 |
| CCC1CCCCN1C(=O)CCn1cnc2sccc2c1=O (configuration not stated) | -9.79 |
| O=C1NCCCCC1Sc1ccc(F)c(F)c1 (configuration not stated) | 5.58 |
| N#CC1COCCN1C(=O)c1cccc2cc[nH]c12 (configuration not stated) | 7.1 |
| Cc1ccc(-c2cc(CS(=O)(=O)NC3CCCNC3=O)on2)cc1 (configuration not stated) | -172 |
| O=C(c1cc(F)cc(F)c1)N1CCC(O)(C(F)(F)F)CC1 | 7.08 |
| COC(=O)C(C)(C)NC(=O)c1cnc(C(C)(C)C)s1 | 3.87 |
| CNC(=O)c1cccc(NCC(=O)Nc2cc(C)nn2C)c1C | -1.49 |
| CCc1nc(CCNc2ncccn2)sc1C | 14.4 |
| O=C(CCNCc1cccc2c1OCCCO2)NC1CCCC1 | 0.66 |
| CC(NC(=O)NCCC(=O)OC(C)(C)C)c1nncn1C (configuration not stated) | 2.49 |
| CCCS(=O)(=O)CCN1CCN(c2cc(F)ccc2F)CC1 | -10 |
| O=c1c2sccc2ncn1CC(O)CN1CCOCC1 (configuration not stated) | 7.27 |
| Cc1cc(C(=O)NCC(O)c2c(Cl)cccc2Cl)nn1C (configuration not stated) | -9.38 |
| NC(=O)CC1CCN(C(=O)NCC2(c3ccccc3F)CC2)CC1 | 35.2 |
| Cc1cc(C)c(CNC(=O)N2CCC(N3CCNC3=O)CC2)c(=O)[nH]1 | 4.16 |
| CC(=O)NC1CCN(c2c(C#N)cnc3c(C)cc(F)cc23)CC1 | 7.72 |
| Cn1cc(C(=O)N2CCN(Cc3ccccn3)CC2)ccc1=O | 6.85 |
| COc1ccnc(N2CCN(C(=O)c3cc(C4CC4)[nH]n3)CC2)n1 | 6.85 |
| Cc1ccc2c(c1)C(NCc1nnc3n1CCCCC3)CCCO2 (configuration not stated) | -3.39 |
| COC(=O)C(C)(C)NC(=O)C1CC(=O)N(CC2CC2)C1 (configuration not stated) | -142 |
| Cc1ncsc1C(=O)Nc1ccccn1 | 11.3 |

| SMILES | cytotoxicity at 10 µM [%] |
| --- | --- |
| CCCS(=O)(=O)NC1CCN(c2cccc(F)c2C#N)CC1 | -5.6 |
| COc1cc2c(cc1OC)S(=O)(=O)N(Cc1cnn(C)c1)C2=O | 12.6 |
| Cc1cc(=O)n(C)cc1NC(=O)Cc1cccc(F)c1 | -3.86 |
| CC(C)(C)CCCC(=O)NS(=O)(=O)CC1CC1 | -6.19 |
| O=C(CSc1ccccc1)N1CCC(N2CCCCC2=O)CC1 | 11.2 |
| CCN(Cc1ccoc1)C(C(N)=O)c1ccc(Br)cc1 (configuration not stated) | -5.5 |
| CCN(CCC(=O)OC)C(=O)c1cccc(Cn2nc(C)cc2C)c1 | 7.59 |
| Cc1ccc(N2CCC(C(=O)NC3CCc4nccn4C3)CC2)nc1 (configuration not stated) | -7.39 |
| CC(=O)N1CCC[C@H]1C(=O)NCCCN(C(C)C)S(C)(=O)=O | -13 |
| CN(C)c1cc2c(nn1)CCN(C(=O)c1cc3ccccc3o1)C2 | -5.39 |
| Cc1ncsc1C(=O)NCCN1CCCCCC1=O | 12.1 |
| COc1ncccc1NC(=O)NC(CCCO)c1ccccc1 (configuration not stated) | 11.2 |
| Cc1cc(F)ccc1N1CCCC(Nc2nccn3cnnc23)C1=O (configuration not stated) | -6.62 |
| O=C(Cc1cccc(F)c1)NCCNS(=O)(=O)C1CCCC1 | 3.61 |
| CCc1ccc(S(=O)(=O)Nc2cn(C)cc(Br)c2=O)cc1 | -10.8 |
| Cc1cc(F)cc(S(=O)(=O)NCCCN2CCC(O)CC2)c1 | -20.1 |
| CCOCC1CN(C(=O)Cc2cccs2)Cc2ccnn2C1 (configuration not stated) | -78.7 |
| Cc1cccc(C(=O)N2CCCn3c(CN4CCCCC4)nnc3C2)c1 | -84 |
| CCCN1CCC(N2CCC(Cn3cc(CC(C)O)nn3)CC2)CC1 (configuration not stated) | -1.89 |
| N[C@H]1CN(C(=O)CCCc2ccc(F)cc2)C[C@@H]1C1CC1 | -2.45 |
| Cc1nc(N2CCCC2C(=O)NC(C)(C)CO)nc2ccccc12 (configuration not stated) | 0.215 |
| Cc1n[nH]c(C)c1Sc1ccccc1NC(=O)N1CCOCC(O)C1 (configuration not stated) | -2.42 |
| CC(=O)NCCCc1ncnn1-c1cccc(Cl)c1 | 0.254 |

| SMILES | cytotoxicity at 10 µM [%] |
| --- | --- |
| Cc1c(C(=O)N2CCCC(C(=O)c3nccn3C)C2)c[nH]c(=O)c1C#N (configuration not stated) | 5.73 |
| CC(=O)Nc1ccc(C(=O)Nc2cnc3n2CCCC3)c(C)c1 | -1.14 |
| O=C(O)C(c1ccc2[nH]ccc2c1)N1CCN(c2cnccn2)CC1 (configuration not stated) | 2.56 |
| CN(C)CCN1CC(C(=O)N2CCC(c3cccc(O)c3)CC2)CC1=O (configuration not stated) | 0.0902 |
| CNCc1n[nH]c(=O)n1-c1cccc(Cl)c1Cl | 0.396 |
| CN1CCC(CNC(=O)Cc2ccc(N(C)C)cc2)CC1 | 6.8 |
| Cc1noc(C)c1CN1C[C@@H](C(=O)O)[C@H](c2ccccn2)C1 | -6.9 |
| Cc1cc2nc(-c3cn(C4CCNCC4)nn3)[nH]c2cc1C | -8.1 |
| CCN(CCOC)C(=O)c1cc(COc2ccc3c(c2)CCCC3)on1 | -146 |
| COCc1nc(NC(C)Cc2cc(C)n[nH]2)c2cnn(C)c2n1 (configuration not stated) | -10 |
| Cc1cc(NCc2ccc(O)cc2)n2nc(C)cc2n1 | -0.881 |
| CC(Cn1cncn1)NCCN1CCc2ccccc21 (configuration not stated) | -3.21 |
| Cc1noc(C)c1CN1C[C@@H](C(=O)O)[C@H](C(C)C)C1 | 3.51 |
| COc1ccc(CNC(=O)CCN2C[C@@H](C)[C@](O)(C3CC3)C2)cc1 | -12.5 |
| O=C(c1cncc(N2CC[C@@]3(O)CCNC[C@H]3C2)n1)N1CCCC1 | -8.19 |
| C[C@@H]1CN(C(=O)CCN2CCCC2)CC[C@@]1(O)C1CCOCC1 | -5.15 |
| c1cnc(N2CCC(C3CCN(CCCn4cccn4)C3)CC2)nc1 (configuration not stated) | 7.5 |
| CCSCCNC(=O)C(c1cccc(F)c1)N(C)C (configuration not stated) | -11.9 |
| COc1cccc(OCc2cc(C(=O)NC[C@H]3CCCN3)n[nH]2)c1 | -4.9 |
| Cc1nc(CN2CCCC(CCc3c(F)cccc3F)C2)c[nH]1 (configuration not stated) | -21 |
| CCCN1CC(C(=O)Nc2ccccn2)CC1=O (configuration not stated) | -16.4 |
| CC(C)c1nc(N2CC(N3CCCCC3C)C2)c2cnn(C)c2n1 (configuration not stated) | -15.5 |
| Cc1c(CN2CCCC(c3[nH]ncc3S(C)(=O)=O)C2)cnn1C (configuration not stated) | 4.69 |

| SMILES | cytotoxicity at 10 µM [%] |
| --- | --- |
| COc1cccc(S(=O)(=O)NC(=O)CC2CCCO2)c1 (configuration not stated) | 7.53 |
| Cc1nn(C)c(N(C)C)c1CNCC(O)c1ccccc1F (configuration not stated) | -7.9 |
| COCCN1CCC(NCc2ccc(F)cc2F)C1 (configuration not stated) | -2.67 |
| CCOCCCn1c(NC(=O)c2ccnc(C)n2)nc2ccccc21 | -21.1 |
| Cc1cc(C)n(CC2CCCN2C(=O)c2cccc3c2OCO3)n1 (configuration not stated) | -15.7 |
| Cc1noc(C)c1C(=O)N1CCC(Nc2cccnn2)CC1 | -4.48 |
| Cc1nc(C)n(C2CCCN(C(=O)Cc3cn4ccccc4n3)C2)n1 (configuration not stated) | -18.3 |
| O=C(CNCCn1cccn1)NCC1(c2ccccc2)CCOCC1 | -8.27 |
| CCOC1CCN(CC(=O)Nc2oc(C)c3c(C)n[nH]c(=O)c23)CC1 | -14.4 |
| CCCNC(=O)NCc1cccnc1OC | 4.6 |
| COc1cccc(C(=O)NCCCN2CCc3ccccc3C2)c1OC | 6.67 |
| c1cnnc(N2CCCC2CNCc2cnc(N3CCCC3)nc2)c1 (configuration not stated) | 7.96 |
| CO[C@@H]1CC[C@H]2[C@H]1OCCN2Cc1ccc(F)cc1 | 1.82 |
| CC[C@@H]1N(Cc2ccncc2)CCC[C@]12CCC(=O)N2CCOC | 11.5 |
| Cc1cc(C(=O)N2C[C@@H]3COC[C@]3(CN(C)C)C2)c(C)o1 | -131 |
| Cn1ccnc1CN1CCC2(CC(=O)N(c3cccc(F)c3)C2)C1 (configuration not stated) | 6.97 |
| CSc1nc(N)c2c(n1)N=C1COC(=O)C1C2c1cccc(O)c1 (configuration not stated) | 32.8 |
| COc1ccc(CNCC2(COc3cccnc3)C[C@@H](O)[C@@H](O)C2)cc1 (some centres not stated) | -57 |
| CCN(CC)c1ccc(C(=O)N2C[C@H]3CC[C@@H](C2)N(CCOC)C3)cc1 | -12.3 |
| O=C1[C@@H]2CC[C@@H](CN(S(=O)(=O)c3ccccc3)C2)N1Cc1cscn1 | -6.23 |
